Measurements collected from several papers.
Compare with care: the assays were run in different laboratories.
Cell line: HepG2
Observed: cell growth or viability

Cc1cccc(/C=N/NC(=O)c2ccc(Nc3cc(C)nc4c(O)cccc34)cc2)n1 — inhibition (MTT; 20 µM): 45.4%
CCCCCCCCCCCCCCCCOP(=O)([O-])OCC[N+](C)(C)C — inhibition (MTS; 20 µM; 24 h): 37.9%
Cc1cc(Nc2ccc(C(=O)N/N=C/c3cccc(Oc4ccccc4)c3)cc2)c2cccc(O)c2n1 — inhibition (MTT; 20 µM): 51.7%
O=C(CN1C(=O)/C(=C/c2cccs2)SC1=S)Nc1ccccc1 — inhibition (MTT; 10 µM): 11.8%
Cc1ccc(-c2cc(-c3ccc4oc(=O)cc(C)c4c3O)nc(N)n2)cc1 — inhibition (MTT; 2 µg/mL; 72 h): 0%
CCOc1ccc(/C=C2\SC(=S)N(CC(=O)Nc3ccccc3)C2=O)cc1 — inhibition (MTT; 10 µM): 34.3%
Cc1cc(Nc2ccc(C(=O)N/N=C/C3CCCCC3)cc2)c2cccc(O)c2n1 — inhibition (MTT; 20 µM): 45.4%
Cc1cc(=O)oc2ccc(-c3cc(-c4cccc(Cl)c4)nc(N)n3)c(O)c12 — inhibition (MTT; 8 µg/mL; 72 h): 0%
O=C(CN1C(=O)/C(=C/c2ccc(C(F)(F)F)cc2)SC1=S)Nc1ccccc1 — inhibition (MTT; 10 µM): 11.2%
Cc1cc(Nc2ccc(C(=O)N/N=C/c3ccc[nH]3)cc2)c2cccc(O)c2n1 — inhibition (MTT; 20 µM): 43.9%
O=C(CN1C(=O)/C(=C/c2cccc(F)c2)SC1=S)Nc1ccccc1 — inhibition (MTT; 10 µM): 7.27%
Cc1cc(=O)oc2ccc(-c3cc(-c4ccc(Br)cc4)nc(N)n3)c(O)c12 — inhibition (MTT; 2 µg/mL; 72 h): 0%
O=C(CN1C(=O)/C(=C/c2ccc(Cl)cc2)SC1=S)Nc1ccccc1 — inhibition (MTT; 10 µM): 21.2%
CCOC(=O)c1c(C)ncn1CC(c1cn(C)c2ccc([N+](=O)[O-])cc12)c1cn(C)c2ccc([N+](=O)[O-])cc12 — inhibition (MTS; 20 µM; 24 h): 10.2%
Cc1cc(Nc2ccc(C(=O)N/N=C/c3ccnc(Cl)c3)cc2)c2cccc(O)c2n1 — inhibition (MTT; 20 µM): 42.4%
Cc1cc(=O)oc2ccc(-c3cc(-c4cccs4)nc(N)n3)c(O)c12 — inhibition (MTT; 32 µg/mL; 72 h): 14%
COc1ccc(/C=N/NC(=O)c2ccc(Nc3cc(C)nc4c(O)cccc34)cc2)cc1O — inhibition (MTT; 20 µM): 34.6%
O=C(CN1C(=O)/C(=C/c2ccc(Cl)cc2Cl)SC1=S)Nc1ccccc1 — inhibition (MTT; 10 µM): 8.03%
